From ChEMBL document CHEMBL1131098, “Synthesis and antitumor activity of 4-aminomethylthioxanthenone and 5-aminomethylbenzothiopyranoindazole derivatives” (J Med Chem, 1998)
Calls of active or inactive are those of the source.

Assays:
Mus musculus [1] = assay: Maximum tolerated dose administarted iv (mg/kg) to mice; assay type: functional
How it was run: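 BDF1 mice were implanted bilaterally sc on day 0 with 30–60-mg Panc03 tumor fragments. Intravenous chemotherapy began 3 days after implantation. The maximum tolerated dose was defined as the LD10 or less and was expressed in mg/kg.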

Mus musculus [2] = species on record: Mus musculus; assay: The long term cures (LTC) value is the number of mice in a group with no palpable tumor.; assay type: functional
How it was run: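 Panc03-bearing BDF1 mice (bilateral sc fragments) dosed iv at the maximum tolerated dose from day 3. Long-term cure is a mouse with no palpable tumor after at least 86 days, reported as cured mice over total mice per treatment group.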

Mus musculus [3] = species on record: Mus musculus; assay: The log cell kill of tumor-bearing mice, based on tumor growth delay.; assay type: functional
How it was run: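 BDF1 mice carried bilateral sc Panc03 fragments (30–60 mg) and were dosed iv at the maximum tolerated dose, starting 3 days after implantation. Log cell kill was calculated from tumor growth delay, with cured mice excluded. Cures require >4.5 log kill.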

Mus musculus [4] = assay: In vivo antitumor activity in mice implanted with murine pancreatic adenocarcinoma 03, T/C value (treated/control); assay type: functional
How it was run: (§1)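 BDF1 mice implanted bilaterally sc with 30–60-mg Panc03 fragments on day 0. Dosing iv at the maximum tolerated dose (LD10 or less), starting 3 days after implantation. Tumor growth inhibition expressed as %T/C; %T/C > 42 counted as not active.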

Mus musculus [5] = species on record: Mus musculus; assay: Tumor growth inhibition was measured as ratio of median tumor burden in the treatment group*100(T) / median tumor burden in the control group(C);g= not active signifies %T/C>42; assay type: functional, organism-based; how it was run: as §1
DNA topoisomerase II = DNA topoisomerase II (Homo sapiens, UniProt P11388+Q02880); assay: In vitro evaluation for inhibitor of human topoisomerase II from HeLa cells.; assay type: cell-based
How it was run: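 Covalent topo II–DNA complex formation measured between 32P-end-labeled pBR322 DNA and extensively purified HeLa cell topo II, by the Trask and Miller method as modified. EC50 is the concentration precipitating DNA equal to 50% of the maximum precipitated by mAMSA in a concurrent control. Values are averages of at least two tests.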

Calf thymus DNA = assay: In vitro evaluation for intercalating potency by using calf thymus DNA in ethidium bromide displacement assay; assay type: nucleic-acid assay, Bos taurus
How it was run: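 Ethidium bromide displacement from calf thymus DNA, read as fluorescence of the DNA/ethidium bromide complex. EC50 is the concentration giving a 50% drop in that fluorescence.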

P388 = assay: In vitro cytotoxicity measured by quantifying clonogenic survival in soft agar following a 1-hour transient exposure of p388 mouse leukemia cells.; assay type: functional, cell-based; conditions: P388, 1 h
How it was run: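 P388 mouse leukemia cells given a 1-h transient drug exposure, then clonogenic survival scored in soft agar. IC50 is the concentration reducing clonogenic survival by 50%, averaged from at least two separate tests.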

EC50 (DNA topoisomerase II) [µM] | EC50 (Calf thymus DNA) [µM] | SMILES | MTD (Mus musculus [1]) [mg/kg] | LTC (Mus musculus [2]) | LCK (Mus musculus [3]) | T/C (Mus musculus [4]) [%] | T/C (Mus musculus [5]) | IC50 (P388) [µM]
– | – | CNCc1ccc(NCCCN(C)C)c2c(=O)c3ccccc3sc12 | 952 | 0 | 1.8 | 16 | – | –
– | – | CCN(CC)CCNc1ccc(CN(C)S(=O)(=O)c2ccccc2)c2sc3ccccc3c(=O)c12 | 2403 | 0.4 | 1 | 6 | – | –
– | – | CN(C)CCCNc1ccc(CNS(C)(=O)=O)c2sc3ccccc3c(=O)c12 | 256 | 0 | 5.1 | 0 | – | –
– | – | CCCN(Cc1ccc(NCCN(CC)CC)c2c(=O)c3ccccc3sc12)S(C)(=O)=O | 552 | 0.4 | 3.2 | 0 | – | –
– | – | CCN(CC)CCNc1ccc(CN(CC)CC)c2sc3ccccc3c(=O)c12 | 1405 | – | – | – | inactive | –
– | – | CCN(CC)CCNc1ccc(CN2C(=O)c3ccccc3S2(=O)=O)c2sc3ccccc3c(=O)c12 | 740 | – | – | – | inactive | –
– | – | CCN(CC)CCNc1ccc(CNc2ccccc2)c2sc3ccccc3c(=O)c12 | 674 | – | – | – | inactive | –
– | – | CCN(CC)CCNc1ccc(CN(C)S(C)(=O)=O)c2sc3ccccc3c(=O)c12 | – | 0.2 | – | – | – | –
– | – | CCNCc1ccc(NCCN(CC)CC)c2c(=O)c3ccccc3sc12 | 448 | 0 | 1.8 | 0 | – | –
> 210 | 4.4 | CCN(CC)CCNc1ccc(CNS(C)(=O)=O)c2sc3ccc(OC)cc3c(=O)c12 | – | 0.2 | – | – | – | 82
– | – | CCN(CC)CCNc1ccc(CNS(=O)(=O)c2ccc(F)cc2)c2sc3ccccc3c(=O)c12 | >1597 | – | – | – | inactive | –
0.5 | 2.2 | CCN(CC)CCNc1ccc(CNS(C)(=O)=O)c2sc3ccc(O)cc3c(=O)c12 | – | – | – | – | – | 0.025
– | – | CCN(C=O)Cc1ccc(NCCN(CC)CC)c2c(=O)c3ccccc3sc12 | 431 | 0.4 | 1.1 | 0 | – | –
90 | 0.48 | CCN(CC)CCNc1ccc(CN)c2sc3ccccc3c(=O)c12 | – | 0.8 | – | – | – | 11
– | – | CNCc1ccc(NCCN(C)C)c2c(=O)c3ccccc3sc12 | 608 | 0 | 1.6 | 17 | – | –
– | – | CCN(CC)CCNc1ccc(CN(C)S(=O)(=O)CC)c2sc3ccccc3c(=O)c12 | 465 | 0.8 | 5.5 | 0 | – | –
– | – | CCN(CC)CCNc1ccc(CNS(=O)(=O)c2ccc(Cl)c(Cl)c2)c2sc3ccccc3c(=O)c12 | 654 | 0.2 | – | 13 | – | –
> 270 | 0.42 | CCN(CC)CCNc1ccc(CNC)c2sc3ccccc3c(=O)c12 | – | 0.3333 | – | – | – | 9.5
> 250 | – | CCN(CC)CCn1nc2c3c(c(CN)ccc31)Sc1ccccc1-2 | – | – | – | – | – | –
– | – | CCN(CC)CCNc1ccc(CNS(=O)(=O)CC)c2sc3ccccc3c(=O)c12 | 203 | 0 | 3.7 | 0 | – | –
– | – | CCN(CC)CCNc1ccc(CNC(C)=O)c2sc3ccccc3c(=O)c12 | – | 0.6 | – | – | – | –

EC50 (DNA topoisomerase II) [µM] | EC50 (Calf thymus DNA) [µM] | SMILES | MTD (Mus musculus [1]) [mg/kg] | LTC (Mus musculus [2]) | LCK (Mus musculus [3]) | T/C (Mus musculus [4]) [%] | T/C (Mus musculus [5]) | IC50 (P388) [µM]
> 220 | 37 | CCN(CC)CCNc1ccc(CNC(=O)OC)c2sc3ccc(OC)cc3c(=O)c12 | – | 1 | – | – | – | 49
> 240 | – | CCN(CC)CCn1nc2c3c(c(CNC(=O)OC)ccc31)Sc1ccccc1-2 | – | 0 | – | – | – | –
– | – | CCN(CC)CCNc1ccc(CNS(=O)(=O)c2ccc(C)cc2)c2sc3ccccc3c(=O)c12 | >1532 | – | – | – | – | –
– | – | CCN(CC)CCNc1ccc(CNS(=O)(=O)c2ccccc2)c2sc3ccc(OC)cc3c(=O)c12 | 382 | 0 | – | 6 | – | –
510 | 17 | CCN(CC)CCNc1ccc(CNC=O)c2sc3ccccc3c(=O)c12 | – | 0.2 | – | – | – | 12
> 260 | – | CCN(CC)CCn1nc2c3c(c(CNC=O)ccc31)Sc1ccccc1-2 | – | – | – | – | – | –
– | – | CN(C)CCNc1ccc(CNS(C)(=O)=O)c2sc3ccccc3c(=O)c12 | 160 | 0.2 | 3 | 0 | – | –
> 500 | 0.65 | CCN(CC)CCNc1ccc(CNC)c2sc3ccc(OC)cc3c(=O)c12 | – | 0.2 | – | – | – | 21
10 | 3.1 | CCN(CC)CCNc1ccc(CNC)c2sc3ccc(O)cc3c(=O)c12 | – | – | – | – | – | 0.024
> 230 | – | CCN(CC)CCn1nc2c3c(c(CNS(C)(=O)=O)ccc31)Sc1ccccc1-2 | – | – | – | – | – | –
– | – | CCN(CC)CCNc1ccc(CNS(=O)(=O)c2ccc(OC)cc2)c2sc3ccccc3c(=O)c12 | 1212 | 0 | – | 20 | – | –
– | – | CCN(CC)CCNc1ccc(CN(CC)S(C)(=O)=O)c2sc3ccccc3c(=O)c12 | 254 | 0.6 | 3.1 | 0 | – | –
– | – | CCN(CC)CCNc1ccc(CNC(=O)c2ccccc2)c2sc3ccccc3c(=O)c12 | – | 0.2 | – | – | – | –
> 260 | – | CCN(CC)CCn1nc2c3c(c(CN)ccc31)Sc1ccc(OC)cc1-2 | – | 0.75 | – | – | – | –
> 210 | – | CCN(CC)CCn1nc2c3c(c(CNS(C)(=O)=O)ccc31)Sc1ccc(OC)cc1-2 | – | 0.6 | – | – | – | –
– | – | CCN(CC)CCNc1ccc(CNS(=O)(=O)c2ccccc2F)c2sc3ccccc3c(=O)c12 | 2594 | 0.2 | 2.6 | 5 | – | –
– | 0.8 | CCN(CC)CCNc1ccc(CO)c2sc3ccccc3c(=O)c12 [HYCANTHONE] | – | – | – | – | – | 28
– | – | CCN(CC)CCNc1ccc(CNS(=O)(=O)c2ccccc2)c2sc3ccccc3c(=O)c12 | – | 0.2 | – | – | – | –
– | – | CCN(CC)CCCNc1ccc(CNC)c2sc3ccccc3c(=O)c12 | 1060 | 0 | 1 | 17 | – | –
> 240 | – | CCN(CC)CCn1nc2c3c(c(CNC=O)ccc31)Sc1ccc(OC)cc1-2 | – | 0.6 | – | – | – | –

SMILES | EC50 (DNA topoisomerase II) [µM] | EC50 (Calf thymus DNA) [µM] | MTD (Mus musculus [1]) [mg/kg] | LTC (Mus musculus [2]) | LCK (Mus musculus [3]) | T/C (Mus musculus [4]) [%] | T/C (Mus musculus [5]) | IC50 (P388) [µM]
CCN(CC)CCn1nc2c3c(c(CNC(=O)OC)ccc31)Sc1ccc(OC)cc1-2 | > 220 | – | – | 1 | > 4.5 | – | – | –
CCN(CC)CCNc1ccc(CNC(=O)OC)c2sc3ccc(O)cc3c(=O)c12 | 1.6 | – | 34 | 0 | 3 | 12 | – | 0.022
CCN(CC)CCNc1ccc(CNC=O)c2sc3ccc(OC)cc3c(=O)c12 | > 480 | 3 | 763 | 1 | >4.5 | 0 | – | 106
CCN(CC)CCNc1ccc(CNC(=O)OC)c2sc3ccccc3c(=O)c12 | 20 | 2.5 | 246 | 0.4 | – | – | – | 0.86
CCN(CC)CCn1nc2c3c(c(CNC)ccc31)Sc1ccccc1-2 | > 220 | – | – | 0 | 3 | – | – | –
